These results are taken from ChEMBL document CHEMBL3871270, “Structural and Biochemical Characterization of the Interaction of Tubulin with Potent Natural Analogues of Podophyllotoxin” (J Nat Prod, 2016).

Test [1] can be described thus: Cytotoxicity against human A2780 cells assessed as decrease in cell viability after 48 hrs by MTT assay. Format: functional, cell-based. The note with it: A2780, 48 h. The method, boiled down: (§1)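 A549 lung and A2780 ovarian human carcinoma cells were treated for 48 h, and viability was read by MTT assay. IC50 values are given as mean ± standard error of three independent experiments.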

A short description of test [2]: Cell cycle arrest in human A549 cells assessed as decrease in G1 phase population at 25 uM after 20 hrs by propidium iodide staining based flow cytometry. Type of test: functional. The method, boiled down:
(§2)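 A549 cells grown 20 h with compound across 20 nM to 25 μM; DMSO as negative and paclitaxel (30−50 nM) as positive control; DNA content histograms by flow cytometry give percent of cells in each cell cycle phase.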
(Flow cytometry measures light scatter and fluorescence of single cells or particles in a stream.)

The subject of test [3] is A549. Put plainly: Binding affinity to alpha-tubulin in human A549 cells assessed as induction of microtubule depolymerization by measuring formation of abnormal type 4 spindles at 50 uM after 24 hrs by immunofluorescence microscopy. Type of test: cell-based. The method, boiled down: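 A549 cells exposed 24 h, DMSO vehicle control; microtubules stained with DM1A anti-α-tubulin monoclonal antibody and DNA with Hoechst 33342; cytoplasmic microtubule network and mitotic spindle morphology scored by immunofluorescence microscopy.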

A short description of test [4]: Cell cycle arrest in human A549 cells assessed as accumulation at G2/M phase at 25 uM after 20 hrs by propidium iodide staining based flow cytometry. Type of test: functional. The method, boiled down: as §2
Test [5] in a line: Cytotoxicity against human A549 cells assessed as decrease in cell viability after 48 hrs by MTT assay. The note with it: A549, 48 h. Type of test: functional, cell-based. The method, boiled down: as §1
Background: Tetrazolium dyes change colour on reduction, which living cells bring about.

For test [6], the species on record is Homo sapiens. In words: Inhibition of 2-methoxy-5-(2,3,4-trimethoxyphenyl)-2,4,6-cycloheptatrien-1-one binding to colchicine binding site of tubulin (unknown origin) at 10 uM by fluorescence assay. The method, boiled down:
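Fluorescence emission spectra were recorded at 350 nm excitation for 10 μM purified tubulin plus 10 μM MTC (a colchicine-site probe), with 10 μM test compound. Reference spectra were MTC with tubulin alone and MTC alone. The result is the percent decrease in MTC fluorescence.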

The species entered for test [7] is Homo sapiens. In words: (§3) Inhibition of 2-methoxy-5-(2,3,4-trimethoxyphenyl)-2,4,6-cycloheptatrien-1-one binding to colchicine binding site of tubulin (unknown origin) by fluorescence spectroscopic analysis. A digest of the protocol:
(§4)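 Tubulin binding constants (Kb) were obtained from a competition assay against the colchicine-site fluorescent probe MTC, assuming 1:1 stoichiometry.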

The nature of test [8]: as §3. Also on record: species or system Homo sapiens. A digest of the protocol:
as §4

The species entered for test [9] is Homo sapiens. In words: Binding affinity to tubulin alpha/beta dimer (unknown origin) at 100 uM by STD-NMR method.
Test [10] is filed under the species Homo sapiens. Put plainly: Inhibition of tubulin assembly (unknown origin) assessed as decrease in pelleted microtubules up to 40 uM after 20 mins. The method, boiled down: (§5)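 Purified tubulin was assembled at 30 μM, above its 3.3 μM critical concentration, in the presence of compound. The resulting microtubules were pelleted by mild centrifugation to quantify assembly.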

Test [11] is described as follows: Cell cycle arrest in human A549 cells assessed as decrease in G1 phase population at 100 nM after 20 hrs by propidium iodide staining based flow cytometry. Format: functional. A digest of the protocol:
(§6)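 A549 cells were grown for 20 h with compound across 20 nM to 25 μM. DMSO was the negative control and paclitaxel (30−50 nM) the positive control. The percentage of cells in each cell-cycle phase was determined from flow cytometry DNA histograms.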

Test [12] in a line: Cell cycle arrest in human A549 cells assessed as accumulation at G2/M phase at 100 nM after 20 hrs by propidium iodide staining based flow cytometry. Type of test: functional. A digest of the protocol: as §6
Test [13] has as its system A549. In words: Binding affinity to alpha-tubulin in human A549 cells assessed as induction of microtubule depolymerization by measuring formation of abnormal type 4 spindles at 100 nM after 24 hrs by immunofluorescence microscopy. Type of test: cell-based. A digest of the protocol: (§7)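 A549 cells were exposed to compound or DMSO vehicle for 24 h. They were then stained with DM1A anti-α-tubulin monoclonal antibody for microtubules and Hoechst 33342 for DNA. Cytoplasmic microtubule networks and mitotic spindle morphology, including abnormal type IV ball-shaped spindles, were examined by immunofluorescence microscopy.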

The species named for test [14] is Homo sapiens. In words: Binding affinity to tubulin alpha/beta dimer (unknown origin) at 300 uM by STD-NMR method.
Test [15] is filed under the species Homo sapiens. Put plainly: Inhibition of tubulin assembly (unknown origin) assessed as decrease in pelleted microtubules up to 30 uM after 20 mins. A digest of the protocol:
as §5

The species entered for test [16] is Homo sapiens. Put plainly: Binding affinity to tubulin alpha/beta dimer (unknown origin) by TR-NOESY NMR spectroscopy.
The subject of test [17] is A549. In words: Binding affinity to alpha-tubulin in human A549 cells assessed as induction of microtubule depolymerization by measuring formation of abnormal type 4 spindles at 1 uM after 24 hrs by immunofluorescence microscopy. Format: cell-based. A digest of the protocol: as §7
Test [18] can be described thus: Cell cycle arrest in human A549 cells assessed as accumulation at G2/M phase at 1 uM after 20 hrs by propidium iodide staining based flow cytometry. Type of test: functional. The method, boiled down: as §6
Test [19] is described as follows: Cell cycle arrest in human A549 cells assessed as decrease in G1 phase population at 1 uM after 20 hrs by propidium iodide staining based flow cytometry. Format: functional. The method, boiled down:
as §6

Activity calls are given as the source filed them. The rule behind the calls is not given here.

Regarding `COc1c2c(cc3c1OCO3)[C@@H](c1ccc3c(c1)OCO3)[C@@H]1C(=O)OC[C@@H]1C2`, the IC50 – broadly, the concentration at which inhibition is half-maximal – turned out to be 12.9 µM in test [1] and 8.67 µM in test [5]. Besides, the outcome (in test [2]; in the test on A549 [3]; in [4]) was Active. Further, in the test listed under Homo sapiens [6], the inhibition – broadly, the share of the control response that was lost under treatment – was “Active”.
As for `COc1cc([C@@H]2c3cc4c(cc3[C@H](OC(C)=O)[C@H]3COC(=O)[C@H]23)OCO4)cc(OC)c1OC`, the IC50 stood at 0.034 µM in [1] and 0.025 µM in test [5]. The molecule also came in with a Kb in the test filed under Homo sapiens [7] of 170 ×10⁵ /M. Further, in [8], the Kd – broadly, the constant that tells how readily two partners part at equilibrium – is 0.058 µM. In addition, the result (in the test filed under Homo sapiens [9]; in test [11]; in test [12]; in the test with A549 [13]) was Active. Further, the inhibition in the test filed under Homo sapiens [10] was greater than 80%; in the test filed under Homo sapiens [6] it was 65%.
Consider `COc1cc([C@@H]2c3cc4c(cc3[C@H](O)[C@H]3COC(=O)[C@H]23)OCO4)cc(OC)c1OC` [PODOFILOX], for which the IC50 in [1] is 0.018 µM; in [5], 0.015 µM. Besides, the result in the test listed under Homo sapiens [14] and in the test on A549 [13] was Active. In addition, the Kb in the test listed under Homo sapiens [7] stood at 185 ×10⁵ /M. The same molecule had a dissociation constant Kd in test [8] of 0.054 µM. For the same molecule, the results for the inhibition in the test filed under Homo sapiens [10] and in the test filed under Homo sapiens [6] were greater than 80% and 68%, respectively. The Activity in test [12] was 70 to 80%.
On to `COc1ccc([C@@H]2c3cc4c(c(OC)c3C[C@H]3COC(=O)[C@@H]32)OCO4)cc1OC`, for which the IC50 was determined as 0.084 µM in [1] and 0.033 µM in test [5]. For the same molecule, the Kb in the test filed under Homo sapiens [7] stood at 11.8 ×10⁵ /M. This molecule displayed an equilibrium dissociation constant (Kd) in test [8] of 0.85 µM. The result (in the test listed under Homo sapiens [9]; in [11]; in test [12]; in the test on A549 [13]; in the test listed under Homo sapiens [16]) was Active. Further, in the test filed under Homo sapiens [15], the inhibition entry was “Active”. Further, the inhibition in the test listed under Homo sapiens [6] stood at 43%.
Regarding `COc1cc(C2=C3C(=O)OC[C@@H]3[C@@H](OC(C)=O)c3cc4c(cc32)OCO4)cc(OC)c1OC`, the result (in the test with A549 [17]; in [18]; in test [19]) was Active. For the same molecule, the IC50 in [1] came to 0.587 µM; in test [5] it was 0.263 µM. Further, in the test listed under Homo sapiens [15], the inhibition result was “Active”. Also, the inhibition in the test listed under Homo sapiens [6] came out at 17%.
